One block for each molecule: values may come before it.
Key:
[1] = tested on: Rattus norvegicus; experiment: Effect on hemodynamic parameters in Sprague-Dawley rat heart assessed as dPdT min at 128 ug/kg/min (reference value: -4611 mmHg/s); format: functional
[2] = tested on: Rattus norvegicus; experiment: Positive inotropic activity in Sprague-Dawley rat heart assessed as left ventricular internal diameter end diastole at 4 ug/kg/min for 3 mins by echocardiographic analysis (reference value: 5.66 to 7.80 mm); format: functional
Outline: (§1)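 Male Sprague-Dawley rats, seven weeks old, anaesthetised with 1.5 % isoflurane given by nosecone. Compound infused through the right internal jugular vein, used as a central venous line. Left ventricular dimensions measured by echocardiography.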

[3] = tested on: Rattus norvegicus; experiment: Effect on hemodynamic parameters in Sprague-Dawley rat heart assessed as end-diastolic pressure at 128 ug/kg/min (reference value: 9.64 mmHg); format: functional
[4] = tested on: Rattus norvegicus; experiment: Positive inotropic activity in Sprague-Dawley rat heart assessed as left ventricular posterior wall thickness end diastole at 8 ug/kg/min for 3 mins by echocardiographic analysis (reference value: 0.88 to 1.54 mm); format: functional; outline: as §1
[5] = tested on: Rattus norvegicus; experiment: Effect on hemodynamic parameters in Sprague-Dawley rat heart assessed as end-systolic pressure at 32 ug/kg/min (reference value: 87.48 mmHg); format: functional
[6] = tested on: Rattus norvegicus; experiment: Effect on hemodynamic parameters in Sprague-Dawley rat heart assessed as end-systolic pressure at 128 ug/kg/min (reference value: 87.48 mmHg); format: functional
[7] = tested on: Rattus norvegicus; experiment: Effect on hemodynamic parameters in Sprague-Dawley rat heart assessed as heart rate at 32 ug/kg/min (reference value: 274 bpm); format: functional
[8] = tested on: Rattus norvegicus; experiment: Positive inotropic activity in Sprague-Dawley rat heart assessed as fractional shortening at 16 ug/kg/min for 3 mins by echocardiographic analysis (reference value: 38.60 to 55.81%); format: functional
Outline: (§2)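 Seven-week-old male Sprague-Dawley rats under 1.5 % isoflurane via nosecone. Drug given through a right internal jugular vein central line. Left ventricular fractional shortening and ejection fraction measured by echocardiography with and without sample, expressed as % increase.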

[9] = tested on: Rattus norvegicus; experiment: Effect on hemodynamic parameters in Sprague-Dawley rat heart assessed as heart rate at 8 ug/kg/min (reference value: 260 to 322 bpm); format: functional
[10] = tested on: Rattus norvegicus; experiment: Effect on hemodynamic parameters in Sprague-Dawley rat heart assessed as dPdT min at 64 ug/kg/min (reference value: -4611 mmHg/s); format: functional
[11] = tested on: Rattus norvegicus; experiment: Effect on hemodynamic parameters in Sprague-Dawley rat heart assessed as end-diastolic pressure at 64 ug/kg/min (reference value: 9.64 mmHg); format: functional
[12] = tested on: Rattus norvegicus; experiment: Effect on hemodynamic parameters in Sprague-Dawley rat heart assessed as dPdT min at 16 ug/kg/min (reference value: -5462 to -4611 mmHg/s); format: functional
[13] = tested on: Rattus norvegicus; experiment: Effect on hemodynamic parameters in Sprague-Dawley rat heart assessed as end-systolic pressure at 64 ug/kg/min (reference value: 87.48 mmHg); format: functional
[14] = tested on: Rattus norvegicus; experiment: Effect on hemodynamic parameters in Sprague-Dawley rat heart assessed as dPdT min at 32 ug/kg/min (reference value: -4611 mmHg/s); format: functional
[15] = tested on: Rattus norvegicus; experiment: Effect on hemodynamic parameters in Sprague-Dawley rat heart assessed as dPdT max at 128 ug/kg/min (reference value: 4162 mmHg/s); format: functional
[16] = tested on: Rattus norvegicus; experiment: Effect on hemodynamic parameters in Sprague-Dawley rat heart assessed as heart rate at 128 ug/kg/min (reference value: 274 bpm); format: functional
[17] = tested on: Rattus norvegicus; experiment: Effect on hemodynamic parameters in Sprague-Dawley rat heart assessed as heart rate at 64 ug/kg/min (reference value: 274 bpm); format: functional
[18] = tested on: Rattus norvegicus; experiment: Positive inotropic activity in Sprague-Dawley rat heart assessed as ejection fraction at 4 ug/kg/min for 3 mins by echocardiographic analysis (reference value: 67.16 to 85.81%); format: functional; outline: as §2
[19] = tested on: Rattus norvegicus; experiment: Effect on hemodynamic parameters in Sprague-Dawley rat heart assessed as dPdT max at 32 ug/kg/min (reference value: 4162 mmHg/s); format: functional
[20] = organism: Bos taurus; experiment: Activation of actin-stimulated bovine cardiac myosin S1 fragment ATPase activity in sarcomere at 10 uM after 10 mins by spectrophotometric analysis
Outline: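 Bovine cardiac S1 myosin with actin thin filament complex at pCa 6.5, in 20 mM Tris HCl pH 7.5, 15 mM KCl, 6 mM MgCl2, 1 mM ATP. Compound at 10 μM, 10 min at room temperature. Stopped with Cytophos reagent; liberated phosphate read at 650 nm. % activity calculated relative to DMSO negative control, blank-corrected.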

[21] = tested on: Rattus norvegicus; experiment: Effect on hemodynamic parameters in Sprague-Dawley rat heart assessed as dPdT max at 64 ug/kg/min (reference value: 4162 mmHg/s); format: functional
[22] = tested on: Rattus norvegicus; experiment: Effect on hemodynamic parameters in Sprague-Dawley rat heart assessed as end-diastolic pressure at 32 ug/kg/min (reference value: 9.64 mmHg); format: functional
[23] = tested on: Rattus norvegicus; experiment: Effect on hemodynamic parameters in Sprague-Dawley rat heart assessed as end-diastolic pressure at 2 ug/kg/min (reference value: 7.68 mmHg); format: functional
[24] = tested on: Rattus norvegicus; experiment: Effect on hemodynamic parameters in Sprague-Dawley rat heart assessed as heart rate at 2 ug/kg/min (reference value: 322 bpm); format: functional
[25] = tested on: Rattus norvegicus; experiment: Effect on hemodynamic parameters in Sprague-Dawley rat heart assessed as dPdT min at 4 ug/kg/min (reference value: -5462 to -4898 mmHg/s); format: functional
[26] = tested on: Rattus norvegicus; experiment: Effect on hemodynamic parameters in Sprague-Dawley rat heart assessed as end-systolic pressure at 2 ug/kg/min (reference value: 97.85 mmHg); format: functional
[27] = tested on: Rattus norvegicus; experiment: Effect on hemodynamic parameters in Sprague-Dawley rat heart assessed as dPdT max at 2 ug/kg/min (reference value: 5214 mmHg/s); format: functional
[28] = tested on: Rattus norvegicus; experiment: Effect on hemodynamic parameters in Sprague-Dawley rat heart assessed as heart rate at 4 ug/kg/min (reference value: 260 to 322 bpm); format: functional
[29] = tested on: Rattus norvegicus; experiment: Effect on hemodynamic parameters in Sprague-Dawley rat heart assessed as end-diastolic pressure at 4 ug/kg/min (reference value: 7.68 to 9.83 mmHg); format: functional
[30] = tested on: Rattus norvegicus; experiment: Effect on hemodynamic parameters in Sprague-Dawley rat heart assessed as dPdT min at 2 ug/kg/min (reference value: -5462 mmHg/s); format: functional
[31] = tested on: Rattus norvegicus; experiment: Effect on hemodynamic parameters in Sprague-Dawley rat heart assessed as dPdT max at 4 ug/kg/min (reference value: 4985 to 5214 mmHg/s); format: functional
[32] = tested on: Rattus norvegicus; experiment: Effect on hemodynamic parameters in Sprague-Dawley rat heart assessed as end-systolic pressure at 4 ug/kg/min (reference value: 94.65 to 97.85 mmHg); format: functional

- Activity [20]: 53.3%
Compound: O=C(NCCCc1ccccc1)NCc1ccccc1
- Activity [1]: -6346 mmHg/s
- Activity [2]: 5.57 mm
- Activity [3]: 24.12 mmHg
- Activity [4]: 1.49 mm
- Activity [5]: 95.74 mmHg
- Activity [6]: 113.24 mmHg
- Activity [7]: 268 bpm
- Activity [8]: 71.65%
- Activity [9]: 271 bpm
- Activity [10]: -6138 mmHg/s
- Activity [11]: 16.85 mmHg
- Activity [12]: -5405 mmHg/s
- Activity [13]: 108.41 mmHg
- Activity [14]: -5375 mmHg/s
- Activity [15]: 6146 mmHg/s
- Activity [16]: 284 bpm
- Activity [17]: 277 bpm
- Activity [18]: 76.44%
- Activity [19]: 4744 mmHg/s
- Activity [21]: 5382 mmHg/s
- Activity [22]: 12.26 mmHg

- Activity [20]: 58%
Compound: COC(=O)N1CCN(Cc2cccc(NC(=O)Nc3ccc(C)nc3)c2F)CC1 [OMECAMTIV MECARBIL]
- Activity [2]: 6.41 mm
- Activity [23]: 7.65 mmHg
- Activity [24]: 322 bpm
- Activity [25]: -6516 mmHg/s
- Activity [4]: 1.23 mm
- Activity [26]: 109.76 mmHg
- Activity [8]: 60.81%
- Activity [9]: 292 bpm
- Activity [27]: 6320 mmHg/s
- Activity [12]: -6342 mmHg/s
- Activity [28]: 326 bpm
- Activity [29]: 7 mmHg
- Activity [30]: -6628 mmHg/s
- Activity [18]: 87.85%
- Activity [31]: 6645 mmHg/s
- Activity [32]: 108.85 mmHg

Reference: ChEMBL document CHEMBL4033651, “Exploration of flexible phenylpropylurea scaffold as novel cardiac myosin activators for the treatment of systolic heart failure” (Eur J Med Chem, 2017)
